Test results as given in ChEMBL document CHEMBL1944603, “An efficient synthesis of highly functionalized novel chromeno[4,3-b]pyrroles and indolizino[6,7-b]indoles as potent antimicrobial and antioxidant agents” (2012).
Converted amounts (≈) assume the structure as drawn.

Experiments:
Type in all cases: functional
[1] = tested on: Radical scavenging activity; assay: Antioxidant activity assessed as DPPH free radical scavenging activity at 50 ug by spectrophotometer
In short: (§1)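 DPPH radical scavenging measured spectrophotometrically by Blois's method at 50, 500 and 1000 µg. Absorbance read at 517 nm. Percent scavenging is the absorbance decrease at 517 nm relative to the absorbance of DPPH solution without test compound. L-ascorbic acid as standard.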

Bacillus subtilis [2] = assay: Antimicrobial activity against Bacillus subtilis at 25 ug/ml by agar diffusion assay
In short: (§2)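 Agar diffusion assay in duplicate against the human bacterial pathogens; tetracycline as reference control.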

Bacillus subtilis [3] = assay: Antimicrobial activity against Bacillus subtilis at 50 ug/ml by agar diffusion assay; in short: as §2
Bacillus subtilis [4] = assay: Antimicrobial activity against Bacillus subtilis at 75 ug/ml by agar diffusion assay; in short: as §2
Bacillus subtilis [5] = assay: Antimicrobial activity against Bacillus subtilis at 100 ug/ml by agar diffusion assay; in short: as §2
Staphylococcus aureus [6] = assay: Antimicrobial activity against Staphylococcus aureus at 25 ug/ml by agar diffusion assay; in short: as §2
Staphylococcus aureus [7] = assay: Antimicrobial activity against Staphylococcus aureus at 50 ug/ml by agar diffusion assay; in short: as §2
Staphylococcus aureus [8] = assay: Antimicrobial activity against Staphylococcus aureus at 75 ug/ml by agar diffusion assay; in short: as §2
Staphylococcus aureus [9] = assay: Antimicrobial activity against Staphylococcus aureus at 100 ug/ml by agar diffusion assay; in short: as §2
Pseudomonas aeruginosa [10] = assay: Antimicrobial activity against Pseudomonas aeruginosa at 25 ug/ml by agar diffusion assay; in short: as §2
Pseudomonas aeruginosa [11] = assay: Antimicrobial activity against Pseudomonas aeruginosa at 50 ug/ml by agar diffusion assay; in short: as §2
Pseudomonas aeruginosa [12] = assay: Antimicrobial activity against Pseudomonas aeruginosa at 75 ug/ml by agar diffusion assay; in short: as §2
Pseudomonas aeruginosa [13] = assay: Antimicrobial activity against Pseudomonas aeruginosa at 100 ug/ml by agar diffusion assay; in short: as §2
Klebsiella pneumoniae [14] = assay: Antimicrobial activity against Klebsiella pneumoniae at 25 ug/ml by agar diffusion assay; in short: as §2
Klebsiella pneumoniae [15] = assay: Antimicrobial activity against Klebsiella pneumoniae at 50 ug/ml by agar diffusion assay; in short: as §2
Klebsiella pneumoniae [16] = assay: Antimicrobial activity against Klebsiella pneumoniae at 75 ug/ml by agar diffusion assay; in short: as §2
Klebsiella pneumoniae [17] = assay: Antimicrobial activity against Klebsiella pneumoniae at 100 ug/ml by agar diffusion assay; in short: as §2
Fusarium oxysporum = assay: Antifungal activity against Fusarium oxysporum
In short: (§3)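 Agar diffusion assay in duplicate against the plant fungal pathogens; read-out as minimum inhibitory concentration (MIC); carbendazim as reference control.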

Macrophomina phaseolina = assay: Antifungal activity against Macrophomina phaseolina; in short: as §3
[18] = tested on: Radical scavenging activity; assay: Antioxidant activity assessed as DPPH free radical scavenging activity at 500 ug by spectrophotometer; in short: as §1
[19] = tested on: Radical scavenging activity; assay: Antioxidant activity assessed as DPPH free radical scavenging activity at 1000 ug by spectrophotometer; in short: as §1

MIC (Fusarium oxysporum) [µg/mL]	MIC (Macrophomina phaseolina) [µg/mL]	Compound	Activity [1] [%]	inhibition zone (IZ) (Bacillus subtilis [2]) [mm]	inhibition zone (IZ) (Bacillus subtilis [3]) [mm]	inhibition zone (IZ) (Bacillus subtilis [4]) [mm]	inhibition zone (IZ) (Bacillus subtilis [5]) [mm]	inhibition zone (IZ) (Staphylococcus aureus [6]) [mm]	inhibition zone (IZ) (Staphylococcus aureus [7]) [mm]	inhibition zone (IZ) (Staphylococcus aureus [8]) [mm]	inhibition zone (IZ) (Staphylococcus aureus [9]) [mm]	inhibition zone (IZ) (Pseudomonas aeruginosa [10]) [mm]	inhibition zone (IZ) (Pseudomonas aeruginosa [11]) [mm]	inhibition zone (IZ) (Pseudomonas aeruginosa [12]) [mm]	inhibition zone (IZ) (Pseudomonas aeruginosa [13]) [mm]	inhibition zone (IZ) (Klebsiella pneumoniae [14]) [mm]	inhibition zone (IZ) (Klebsiella pneumoniae [15]) [mm]	inhibition zone (IZ) (Klebsiella pneumoniae [16]) [mm]	inhibition zone (IZ) (Klebsiella pneumoniae [17]) [mm]	Activity [18] [%]	also measured
35 (≈ 64.2 µM)	90 (≈ 165 µM)	COC(=O)[C@]12Cc3c([nH]c4ccccc34)[C@@H](c3cccc([N+](=O)[O-])c3)N1[C@@H]1c3c(ccc4ccccc34)OC[C@@H]1C2	30	12	19	24	29	19	20	24	28	14	20	24	30	13	18	22	27	53	Activity [19]: 67%
85 (≈ 206 µM)	60 (≈ 145 µM)	COC(=O)[C@@]1(Cc2c[nH]c3ccccc23)C[C@H]2COc3ccc4ccccc4c3[C@H]2N1	33	10	15	19	24	9	13	18	24	9	14	20	21	10	14	20	23	52	Activity [19]: 66%
90 (≈ 168 µM)	105 (≈ 196 µM)	COC(=O)[C@]12Cc3c([nH]c4ccccc34)[C@@H](c3ccc(Cl)cc3)N1[C@@H]1c3c(ccc4ccccc34)OC[C@@H]1C2	26	12	18	21	26	14	17	20	28	12	16	20	26	11	15	22	25	44	Activity [19]: 75%
70 (≈ 144 µM)	20 (≈ 41.2 µM)	COC(=O)[C@]12Cc3c([nH]c4ccccc34)[C@@H](c3ccc(Cl)cc3)N1[C@@H]1c3ccccc3OC[C@@H]1C2	21	13.5	21	26	36	20	21	24	29	16	22	25	36	16	20	25	30	43	Activity [19]: 68%
